Assay results published in ChEMBL document CHEMBL1914423, “New imidazo[2,1-b]thiazole derivatives: synthesis, in vitro anticancer evaluation, and in silico studies” (Eur J Med Chem, 2011).

Legend:
[1] = system: MDA-MB-435; assay: Antiproliferative activity against human MDA-MB-435 cells after 48 hrs by MTT assay; format: functional, cell-based; conditions: MDA-MB-435, 48 h
[2] = system: HL-60(TB); assay: Anticancer activity against human HL-60(TB) cells after 48 hrs by SRB assay; format: functional; conditions: HL-60, 48 h
In short: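 NCI-60 five-dose screen. Cells grown in RPMI 1640 with 5% FBS and 2 mM L-glutamine, seeded at 5000–40,000 cells/well, and held 24 h at 37 °C and 5% CO₂ before drug. DMSO stocks were diluted into five concentrations (10-fold or ½-log steps). Settled suspension cells were fixed with cold TCA, SRB-stained, and read at 515 nm. […] was taken where [(Ti−Tz)/(C−Tz)]×100 = 50.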

[3] = system: K562; assay: Anticancer activity against human K562 cells after 48 hrs by SRB assay; format: functional; conditions: K562, 48 h
In short: (§1)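 NCI five-dose screen. Cells in RPMI 1640 with 5% FBS and 2 mM L-glutamine, seeded at 5000–40,000 cells/well according to doubling time, then pre-incubated 24 h at 37 °C in 5% CO2. Drugs dissolved in DMSO, five concentrations by 10-fold or 1/2-log dilution. Cells fixed with TCA, SRB-stained, A515 read. IC50 solved from [(Ti−Tz)/(C−Tz)]×100 = 50.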

[4] = system: RPMI-8226; assay: Anticancer activity against human RPMI8226 cells after 48 hrs by SRB assay; format: functional; conditions: RPMI-8226, 48 h
[5] = system: SR; assay: Anticancer activity against human SR cells after 48 hrs by SRB assay; format: functional
In short: (§2)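 NCI-60 five-dose mode: cells in RPMI 1640 with 5% FBS and 2 mM glutamine, plated at 5000–40,000 cells/well, and preincubated 24 h, with time-zero plates TCA-fixed. Drug given at five concentrations (10-fold or ½-log serial dilutions). Cold TCA fixation 60 min at 4 °C, SRB stain, Tris solubilization, A515. IC50 taken where [(Ti−Tz)/(C−Tz)]×100 = 50.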

[6] = system: EKVX; assay: Anticancer activity against human EKVX cells after 48 hrs by SRB assay; format: functional; in short: as §1
[7] = system: HOP-62; assay: Anticancer activity against human HOP62 cells after 48 hrs by SRB assay; format: functional; conditions: HOP-62, 48 h; in short: as §1
[8] = system: HOP-92; assay: Anticancer activity against human HOP92 cells after 48 hrs by SRB assay; format: functional; conditions: HOP-92, 48 h; in short: as §1
[9] = system: NCI-H23; assay: Anticancer activity against human NCI-H23 cells after 48 hrs by SRB assay; format: functional; conditions: NCI-H23, 48 h
[10] = system: NCI-H522; assay: Anticancer activity against human NCI-H522 cells after 48 hrs by SRB assay; format: functional; conditions: NCI-H522, 48 h
[11] = system: COLO 205; assay: Anticancer activity against human COLO205 cells after 48 hrs by SRB assay; format: functional; conditions: COLO 205, 48 h; in short: as §1
[12] = system: HCT-116; assay: Anticancer activity against human HCT116 cells after 48 hrs by SRB assay; format: functional; conditions: HCT-116, 48 h; in short: as §1
[13] = system: HT-29; assay: Anticancer activity against human HT-29 cells after 48 hrs by SRB assay; format: functional; conditions: HT-29, 48 h; in short: as §1
[14] = system: SF-268; assay: Anticancer activity against human SF268 cells after 48 hrs by SRB assay; format: functional; conditions: SF-268, 48 h
[15] = system: SF-539; assay: Anticancer activity against human SF539 cells after 48 hrs by SRB assay; format: functional; conditions: SF-539, 48 h
[16] = system: U-251; assay: Anticancer activity against human U251 cells after 48 hrs by SRB assay; format: functional; conditions: U-251, 48 h; in short: as §2
[17] = system: LOX IMVI; assay: Anticancer activity against human LOXIMVI cells after 48 hrs by SRB assay; format: functional; in short: as §1
[18] = system: Malme-3M; assay: Anticancer activity against human MALME-3M cells after 48 hrs by SRB assay; format: functional; in short: as §1
[19] = system: MDA-MB-435; assay: Anticancer activity against human MDA-MB-435 cells after 48 hrs by SRB assay; format: functional; conditions: MDA-MB-435, 48 h; in short: as §1
[20] = system: SK-MEL-2; assay: Anticancer activity against human SK-MEL-2 cells after 48 hrs by SRB assay; format: functional; conditions: SK-MEL-2, 48 h
[21] = system: SK-MEL-5; assay: Anticancer activity against human SK-MEL-5 cells after 48 hrs by SRB assay; format: functional; conditions: SK-MEL-5, 48 h
[22] = system: OVCAR-4; assay: Anticancer activity against human OVCAR4 cells after 48 hrs by SRB assay; format: functional; conditions: OVCAR-4, 48 h
[23] = system: OVCAR-5; assay: Anticancer activity against human OVCAR5 cells after 48 hrs by SRB assay; format: functional; conditions: OVCAR-5, 48 h
[24] = system: NCI/ADR-RES; assay: Anticancer activity against human NCI/ADR-RES cells after 48 hrs by SRB assay; format: functional
[25] = system: CAKI-1; assay: Anticancer activity against human Caki1 cells after 48 hrs by SRB assay; format: functional; conditions: CAKI-1, 48 h; in short: as §1
[26] = system: RXF 393; assay: Anticancer activity against human RXF393 cells after 48 hrs by SRB assay; format: functional; conditions: RXF 393, 48 h
[27] = system: T47D; assay: Anticancer activity against human T47D cells after 48 hrs by SRB assay; format: functional; in short: as §2
[28] = system: MDA-MB-468; assay: Anticancer activity against human MDA-MB-468 cells after 48 hrs by SRB assay; format: functional; conditions: MDA-MB-468, 48 h
[29] = read-out: LC50 (the source's name)

SMILES: O=C(NCCNc1nccc(-c2c(-c3cccc(O)c3)nc3sccn23)n1)c1ccccc1
- IC50 [1]: 578 nM
- GI50 [2]: 10.2 µM
- TGI [2]: 29.6 µM
- GI50 [3]: 9.11 µM
- TGI [3]: > 100 µM
- CC50 [3, 29]: > 100 µM
- GI50 [4]: 6.97 µM
- TGI [4]: 25.3 µM
- GI50 [5]: 5.68 µM
- TGI [5]: 50 µM
- CC50 [5, 29]: > 100 µM
- GI50 [6]: 25 µM
- TGI [6]: > 100 µM
- GI50 [7]: 23.5 µM
- TGI [7]: 94.2 µM
- GI50 [8]: 2220 nM
- TGI [8]: 33.2 µM
- CC50 [8, 29]: > 100 µM
- GI50 [9]: 10 µM
- TGI [9]: 30.7 µM
- GI50 [10]: 5.76 µM
- TGI [10]: 25.5 µM
- CC50 [10, 29]: 93.9 µM
- GI50 [11]: 3.99 µM
- TGI [11]: 23.8 µM
- CC50 [11, 29]: > 100 µM
- GI50 [12]: 4.82 µM
- TGI [12]: 17.5 µM
- CC50 [12, 29]: 49.6 µM
- GI50 [13]: 6.79 µM
- TGI [13]: 38.3 µM
- CC50 [13, 29]: > 100 µM
- GI50 [14]: 15.5 µM
- TGI [14]: 87 µM
- CC50 [14, 29]: > 100 µM
- GI50 [15]: 11.3 µM
- TGI [15]: 36.8 µM
- CC50 [15, 29]: > 100 µM
- GI50 [16]: 17.9 µM
- TGI [16]: > 100 µM
- CC50 [16, 29]: > 100 µM
- GI50 [17]: 3.22 µM
- TGI [17]: 17.8 µM
- CC50 [17, 29]: 80.2 µM
- GI50 [18]: 205 nM
- CC50 [18, 29]: > 100 µM
- GI50 [19]: 578 nM
- TGI [19]: 12.8 µM
- CC50 [19, 29]: 71.3 µM
- GI50 [20]: 2940 nM
- TGI [20]: 12.9 µM
- CC50 [20, 29]: 48.8 µM
- GI50 [21]: 4.15 µM
- TGI [21]: 17.5 µM
- CC50 [21, 29]: 43.4 µM
- GI50 [22]: 13.9 µM
- TGI [22]: 84.6 µM
- CC50 [22, 29]: > 100 µM
- GI50 [23]: 18.3 µM
- TGI [23]: 61.8 µM
- CC50 [23, 29]: > 100 µM
- GI50 [24]: 34.8 µM
- TGI [24]: > 100 µM
- CC50 [24, 29]: > 100 µM
- GI50 [25]: 5.92 µM
- TGI [25]: 29.6 µM
- CC50 [25, 29]: > 100 µM
- GI50 [26]: 4.14 µM
- TGI [26]: 22.2 µM
- CC50 [26, 29]: 98.1 µM
- GI50 [27]: 11 µM
- TGI [27]: 49 µM
- CC50 [27, 29]: > 100 µM
- GI50 [28]: 3.6 µM
- TGI [28]: 28.7 µM
- CC50 [28, 29]: > 100 µM
